Assay results as given in ChEMBL document CHEMBL4480410, “Targeting the MKK7-JNK (Mitogen-Activated Protein Kinase Kinase 7-c-Jun N-Terminal Kinase) Pathway with Covalent Inhibitors” (J Med Chem, 2019).
The source made the active and inactive calls. The rule behind the calls is not given here.

How the values were obtained:
[1] = biological target: T1, Cytoplasmic tyrosine-protein kinase BMX (Homo sapiens) (UniProt P51813); assay: Inhibition of BMX (unknown origin) at 1 uM by proQinase-based assay relative to control
T1 sequence (whole entry): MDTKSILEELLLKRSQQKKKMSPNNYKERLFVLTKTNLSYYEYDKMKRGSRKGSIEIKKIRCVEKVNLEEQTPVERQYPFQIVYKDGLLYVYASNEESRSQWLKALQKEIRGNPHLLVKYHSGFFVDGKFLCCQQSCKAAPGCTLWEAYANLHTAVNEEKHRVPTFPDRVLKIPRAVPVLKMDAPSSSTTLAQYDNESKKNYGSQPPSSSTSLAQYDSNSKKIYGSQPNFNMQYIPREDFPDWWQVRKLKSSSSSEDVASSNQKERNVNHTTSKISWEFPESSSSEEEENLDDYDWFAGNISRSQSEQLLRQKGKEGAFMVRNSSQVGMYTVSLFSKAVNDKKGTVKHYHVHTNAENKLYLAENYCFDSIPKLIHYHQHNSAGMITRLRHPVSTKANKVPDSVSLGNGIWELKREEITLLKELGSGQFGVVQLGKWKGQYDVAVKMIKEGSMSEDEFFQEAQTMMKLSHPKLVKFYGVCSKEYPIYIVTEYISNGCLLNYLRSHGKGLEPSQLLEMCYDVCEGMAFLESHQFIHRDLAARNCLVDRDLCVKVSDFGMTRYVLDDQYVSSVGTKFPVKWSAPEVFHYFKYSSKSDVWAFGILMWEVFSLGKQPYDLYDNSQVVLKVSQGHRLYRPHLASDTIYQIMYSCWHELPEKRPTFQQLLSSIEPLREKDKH

[2] = biological target: T2, Tyrosine-protein kinase JAK3 (Homo sapiens) (UniProt P52333); assay: Inhibition of JAK3 (unknown origin) at 1 uM by proQinase-based assay relative to control
T2 sequence (whole entry): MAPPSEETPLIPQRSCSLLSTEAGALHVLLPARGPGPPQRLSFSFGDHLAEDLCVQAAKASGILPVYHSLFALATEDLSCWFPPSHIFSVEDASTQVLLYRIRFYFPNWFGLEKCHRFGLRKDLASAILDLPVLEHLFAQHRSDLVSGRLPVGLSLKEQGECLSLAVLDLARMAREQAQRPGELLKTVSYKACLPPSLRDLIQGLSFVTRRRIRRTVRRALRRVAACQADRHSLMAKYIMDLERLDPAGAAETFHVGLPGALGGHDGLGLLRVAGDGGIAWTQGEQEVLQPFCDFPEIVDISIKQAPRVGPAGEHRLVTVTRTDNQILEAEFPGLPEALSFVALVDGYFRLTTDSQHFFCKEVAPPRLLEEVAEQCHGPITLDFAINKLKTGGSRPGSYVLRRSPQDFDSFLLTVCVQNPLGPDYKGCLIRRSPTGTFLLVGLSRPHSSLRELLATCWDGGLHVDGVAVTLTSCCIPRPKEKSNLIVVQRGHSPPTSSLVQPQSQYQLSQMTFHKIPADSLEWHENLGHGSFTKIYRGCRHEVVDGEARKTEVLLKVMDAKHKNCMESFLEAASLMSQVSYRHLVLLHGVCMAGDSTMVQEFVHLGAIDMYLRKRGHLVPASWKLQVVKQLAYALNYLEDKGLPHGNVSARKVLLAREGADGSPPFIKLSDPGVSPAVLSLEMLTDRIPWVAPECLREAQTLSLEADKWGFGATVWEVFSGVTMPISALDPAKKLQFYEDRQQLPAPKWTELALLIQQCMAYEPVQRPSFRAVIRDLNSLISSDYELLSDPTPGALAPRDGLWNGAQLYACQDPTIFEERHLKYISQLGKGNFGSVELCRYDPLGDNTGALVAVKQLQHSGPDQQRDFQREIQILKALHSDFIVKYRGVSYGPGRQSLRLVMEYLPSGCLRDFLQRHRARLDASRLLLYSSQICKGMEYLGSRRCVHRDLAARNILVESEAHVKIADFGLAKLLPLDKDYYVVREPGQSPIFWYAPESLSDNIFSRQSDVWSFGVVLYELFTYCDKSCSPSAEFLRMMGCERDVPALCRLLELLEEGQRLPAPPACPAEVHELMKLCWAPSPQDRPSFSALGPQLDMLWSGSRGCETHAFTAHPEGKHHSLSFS

[3] = biological target: Tyrosine-protein kinase BTK (Homo sapiens) (UniProt Q06187); assay: Inhibition of BTK (unknown origin) at 1 uM by proQinase-based assay relative to control
Chain of Tyrosine-protein kinase BTK (Homo sapiens) (Q06187 whole entry): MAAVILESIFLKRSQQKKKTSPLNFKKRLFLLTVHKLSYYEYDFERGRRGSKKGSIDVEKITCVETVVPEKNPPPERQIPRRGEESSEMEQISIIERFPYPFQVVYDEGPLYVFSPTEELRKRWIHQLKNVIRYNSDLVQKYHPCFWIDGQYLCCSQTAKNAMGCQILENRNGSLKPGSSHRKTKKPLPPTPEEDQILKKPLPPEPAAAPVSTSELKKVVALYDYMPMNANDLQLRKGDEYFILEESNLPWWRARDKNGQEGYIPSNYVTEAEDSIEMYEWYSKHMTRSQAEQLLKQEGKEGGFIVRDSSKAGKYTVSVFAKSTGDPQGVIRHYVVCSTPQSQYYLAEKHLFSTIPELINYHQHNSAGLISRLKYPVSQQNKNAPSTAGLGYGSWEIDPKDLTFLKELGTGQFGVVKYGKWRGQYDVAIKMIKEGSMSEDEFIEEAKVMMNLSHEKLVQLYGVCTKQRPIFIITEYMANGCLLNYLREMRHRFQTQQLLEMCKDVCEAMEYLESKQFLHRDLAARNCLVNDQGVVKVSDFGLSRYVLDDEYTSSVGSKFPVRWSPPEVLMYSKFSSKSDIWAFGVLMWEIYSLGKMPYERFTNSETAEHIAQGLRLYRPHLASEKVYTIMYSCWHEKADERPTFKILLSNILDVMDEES

[4] = in vitro; settings: mouse, liver microsomes
[5] = biological target: T3, Dual specificity mitogen-activated protein kinase kinase 7 (Mus musculus) (UniProt Q8CE90); assay: Inhibition of MKK7 in mouse DRG cells assessed as reduction in cJUN phosphorylation at 1 uM after 2 hrs by Western blot analysis; assay type: cell-based
T3 sequence (whole entry): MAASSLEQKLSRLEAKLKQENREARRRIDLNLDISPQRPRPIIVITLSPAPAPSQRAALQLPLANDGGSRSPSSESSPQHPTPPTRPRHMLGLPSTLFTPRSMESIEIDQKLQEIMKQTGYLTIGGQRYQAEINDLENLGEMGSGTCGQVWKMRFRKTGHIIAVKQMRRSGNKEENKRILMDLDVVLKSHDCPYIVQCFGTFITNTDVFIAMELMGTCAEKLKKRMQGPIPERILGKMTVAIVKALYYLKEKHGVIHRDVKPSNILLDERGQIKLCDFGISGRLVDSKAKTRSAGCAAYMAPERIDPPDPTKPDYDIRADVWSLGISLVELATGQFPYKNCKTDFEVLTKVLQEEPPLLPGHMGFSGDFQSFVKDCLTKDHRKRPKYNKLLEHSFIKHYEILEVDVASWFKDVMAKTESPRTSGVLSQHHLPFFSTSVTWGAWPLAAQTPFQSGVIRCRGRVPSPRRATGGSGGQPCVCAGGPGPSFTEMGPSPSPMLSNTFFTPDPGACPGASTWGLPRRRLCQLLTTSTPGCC
How it was run: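 Dissociated DRG neurons plated on laminin for 3 h, medium replaced, compound added for a further 2 h. Neurons lysed in RIPA buffer with phosphatase inhibitors. Western blots probed for phospho-cJun, cJun, phospho-JNK and JNK.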

[6] = biological target: Tyrosine-protein kinase Blk (Homo sapiens) (UniProt P51451); assay: Inhibition of BLK (unknown origin) at 1 uM by proQinase-based assay relative to control
Chain of Tyrosine-protein kinase Blk (Homo sapiens) (P51451 2-505 limits assumed): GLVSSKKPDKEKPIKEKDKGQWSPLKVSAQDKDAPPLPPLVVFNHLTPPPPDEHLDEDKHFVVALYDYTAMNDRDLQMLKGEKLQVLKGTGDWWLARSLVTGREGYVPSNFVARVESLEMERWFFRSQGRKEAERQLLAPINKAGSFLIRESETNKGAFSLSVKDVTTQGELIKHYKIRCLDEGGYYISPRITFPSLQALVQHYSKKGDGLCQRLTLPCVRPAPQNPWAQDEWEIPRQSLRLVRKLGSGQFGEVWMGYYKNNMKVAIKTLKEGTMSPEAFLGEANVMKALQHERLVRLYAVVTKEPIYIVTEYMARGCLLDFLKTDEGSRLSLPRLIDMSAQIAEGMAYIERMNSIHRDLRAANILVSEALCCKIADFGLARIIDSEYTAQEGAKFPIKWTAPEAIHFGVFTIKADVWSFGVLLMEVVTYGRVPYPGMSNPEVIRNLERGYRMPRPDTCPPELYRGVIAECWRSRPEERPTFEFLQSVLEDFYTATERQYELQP

[7] = Stability in mouse plasma assessed as compound remaining at 5 uM after 1 hr by LC/MS analysis; assay type: ADME, cell-free; settings: read-out: Stability
How it was run: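 Compound at 5 µM incubated 1 h at 37 °C in human or mouse plasma; percentage remaining quantified by LC/MS.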

[8] = Apparent permeability across basolateral to apical side in human Caco2 cells at 5 uM after 2 hrs by transwell membrane based assay; assay type: ADME, cell-based, Caco-2; settings: Caco-2
How it was run: (§1)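 10 mM DMSO stock diluted to 5 µM final in HBSS pH 7.4; 2 h at 37 °C, 5% CO2 on Caco-2 monolayers grown 21 days on transwell membranes.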

[9] = Apparent permeability across apical to basolateral side in human Caco2 cells at 5 uM after 2 hrs by transwell membrane based assay; assay type: ADME, cell-based; settings: Caco-2; how it was run: as §1

- inhibition [1]: > 50%
- inhibition [2]: > 50%
- inhibition [3]: > 50%
- microsomal CLint at 1 h, 3 µM [4]: 124 µL/min/mg
- inhibition [5]: Active
- inhibition [6]: > 50%
- remaining at 1 h, 5 µM [7]: 70.4%
- Papp B→A at 2 h, 5 µM [8]: 130 nm/s
- Papp A→B at 2 h, 5 µM [9]: 200 nm/s
SMILES: C=CC(=O)N1CCC[C@@H](n2nc(-c3cn(-c4ccc(C(C)=O)cc4)nn3)c3c(N)ncnc32)C1
